# Laboratory results taken from the M2OR odorant receptor database.
# Biological target: T1, OR13C8 (Homo sapiens) (UniProt Q8NGS7)
# T1 sequence (whole entry): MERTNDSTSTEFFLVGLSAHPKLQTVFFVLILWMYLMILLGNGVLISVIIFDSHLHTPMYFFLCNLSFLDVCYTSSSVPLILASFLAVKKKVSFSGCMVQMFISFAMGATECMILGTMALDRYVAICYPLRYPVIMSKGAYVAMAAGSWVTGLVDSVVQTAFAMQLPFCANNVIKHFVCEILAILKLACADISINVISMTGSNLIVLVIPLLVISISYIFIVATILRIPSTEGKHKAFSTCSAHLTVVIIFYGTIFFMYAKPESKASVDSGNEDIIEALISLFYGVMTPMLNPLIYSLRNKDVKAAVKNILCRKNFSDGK
# Settings: stereoisomer not certain
# Summary of the method: (§1)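 Whether a receptor–molecule pair is responsive (active) rests on the original authors' judgment that its measured signal was statistically different from baseline. Pairs without that judgment are non-responsive (inactive). Sources used varied assay methods, commonly transient luciferase assays in mammalian cell lines.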
# 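Also: active if original authors judged signal statistically different from baseline.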
row,Structure (SMILES),odorant receptor agonist call
1,CCCC(S)CCOC(C)=O (stereo not drawn),inactive
2,CC(CO)CS (stereo not drawn),inactive
3,CC(=O)c1c(C)c([N+](=O)[O-])c(C(C)(C)C)c([N+](=O)[O-])c1C,inactive
4,CCCCCC(S)C(C)CO (stereo not drawn),inactive
5,CCC1OC(C)=C(O)C1=O (stereo not drawn),inactive
6,CCCCCCC=CCCC=O,inactive
7,CCC1OC(=O)C(O)=C1C (stereo not drawn),inactive
8,CCCCC(S)C(C)CO (stereo not drawn),inactive

# Biological target: T2, OR13C9 (Homo sapiens) (UniProt Q8NGT0)
# T2 sequence (whole entry): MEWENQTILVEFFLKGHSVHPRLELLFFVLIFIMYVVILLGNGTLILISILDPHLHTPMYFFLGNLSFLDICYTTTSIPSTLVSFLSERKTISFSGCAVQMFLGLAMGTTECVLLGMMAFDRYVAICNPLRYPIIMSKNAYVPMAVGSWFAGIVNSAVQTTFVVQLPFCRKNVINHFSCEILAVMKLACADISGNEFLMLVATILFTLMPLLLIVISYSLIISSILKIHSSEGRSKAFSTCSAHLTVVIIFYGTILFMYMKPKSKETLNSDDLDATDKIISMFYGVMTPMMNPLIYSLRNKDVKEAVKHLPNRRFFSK
# Settings: stereoisomer not certain
# Summary of the method: as §1
row,Structure (SMILES),odorant receptor agonist call
1,CC1=NC(C)C(C)S1 (stereo not drawn),inactive
2,CCCCCC(=O)C(C)C(C)=O (stereo not drawn),inactive
3,Cc1cnc(C)c(C)n1,inactive
4,CCC(S)C(C)CO (stereo not drawn),inactive
5,CC1CCCCCCCCCCCCC(=O)C1 (stereo not drawn),inactive
6,CC1=C(O)C(=O)C(C)O1 (stereo not drawn),inactive
7,CC1=C(O)C(=O)OC1C (stereo not drawn),inactive
8,CCCC(S)CCOC(C)=O (stereo not drawn),inactive
9,CC(CO)CS (stereo not drawn),inactive
10,CC(=O)c1c(C)c([N+](=O)[O-])c(C(C)(C)C)c([N+](=O)[O-])c1C,inactive
11,CCCCCC(S)C(C)CO (stereo not drawn),active
12,CCC1OC(C)=C(O)C1=O (stereo not drawn),inactive
13,CCCCCCC=CCCC=O,inactive
14,CCC1OC(=O)C(O)=C1C (stereo not drawn),inactive
15,CCCCC(S)C(C)CO (stereo not drawn),inactive

# Biological target: T3, OR13D1 (Homo sapiens) (UniProt Q8NGV5)
# T3 sequence (whole entry): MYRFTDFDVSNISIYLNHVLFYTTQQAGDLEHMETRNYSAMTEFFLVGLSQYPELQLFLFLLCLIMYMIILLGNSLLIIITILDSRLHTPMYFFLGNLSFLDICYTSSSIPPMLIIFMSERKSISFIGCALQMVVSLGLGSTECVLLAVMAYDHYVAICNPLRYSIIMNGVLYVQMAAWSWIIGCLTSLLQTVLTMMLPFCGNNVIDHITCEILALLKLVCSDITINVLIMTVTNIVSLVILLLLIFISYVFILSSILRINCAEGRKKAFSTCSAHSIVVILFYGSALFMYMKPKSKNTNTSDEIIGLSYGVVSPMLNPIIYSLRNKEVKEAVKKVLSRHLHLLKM
# Settings: stereoisomer not certain
# Summary of the method: as §1
row,Structure (SMILES),odorant receptor agonist call
1,CC1=NC(C)C(C)S1 (stereo not drawn),inactive
2,CCCCCC(=O)C(C)C(C)=O (stereo not drawn),inactive
3,Cc1cnc(C)c(C)n1,inactive
4,CCC(S)C(C)CO (stereo not drawn),inactive
5,CC1CCCCCCCCCCCCC(=O)C1 (stereo not drawn),inactive
6,CC1=C(O)C(=O)C(C)O1 (stereo not drawn),inactive
7,CC1=C(O)C(=O)OC1C (stereo not drawn),inactive
8,CCCC(S)CCOC(C)=O (stereo not drawn),inactive
9,CC(CO)CS (stereo not drawn),inactive
10,CC(=O)c1c(C)c([N+](=O)[O-])c(C(C)(C)C)c([N+](=O)[O-])c1C,inactive
11,CCCCCC(S)C(C)CO (stereo not drawn),inactive
12,CCC1OC(C)=C(O)C1=O (stereo not drawn),inactive
13,CCCCCCC=CCCC=O,inactive
14,CCC1OC(=O)C(O)=C1C (stereo not drawn),inactive
15,CCCCC(S)C(C)CO (stereo not drawn),inactive

# Biological target: T4, OR13F1 (Homo sapiens) (UniProt Q8NGS4)
# T4 sequence (whole entry): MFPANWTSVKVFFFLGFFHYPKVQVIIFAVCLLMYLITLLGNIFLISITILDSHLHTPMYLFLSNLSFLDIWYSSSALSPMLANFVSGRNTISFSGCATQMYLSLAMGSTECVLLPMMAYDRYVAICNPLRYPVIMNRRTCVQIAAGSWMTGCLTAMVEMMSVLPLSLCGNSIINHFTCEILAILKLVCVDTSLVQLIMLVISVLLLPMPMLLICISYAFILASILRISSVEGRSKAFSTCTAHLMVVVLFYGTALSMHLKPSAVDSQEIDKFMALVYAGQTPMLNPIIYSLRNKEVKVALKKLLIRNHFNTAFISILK
# Settings: stereoisomer not certain
# Summary of the method: as §1
row,Structure (SMILES),odorant receptor agonist call
1,CC1=NC(C)C(C)S1 (stereo not drawn),inactive
2,CCCCCC(=O)C(C)C(C)=O (stereo not drawn),inactive
3,Cc1cnc(C)c(C)n1,inactive
4,CCC(S)C(C)CO (stereo not drawn),inactive
5,CC1CCCCCCCCCCCCC(=O)C1 (stereo not drawn),inactive
6,CC1=C(O)C(=O)C(C)O1 (stereo not drawn),inactive
7,CC1=C(O)C(=O)OC1C (stereo not drawn),inactive
8,CCCC(S)CCOC(C)=O (stereo not drawn),inactive
9,CC(CO)CS (stereo not drawn),inactive
10,CC(=O)c1c(C)c([N+](=O)[O-])c(C(C)(C)C)c([N+](=O)[O-])c1C,inactive
11,CCCCCC(S)C(C)CO (stereo not drawn),inactive
12,CCC1OC(C)=C(O)C1=O (stereo not drawn),inactive
13,CCCCCCC=CCCC=O,inactive
14,CCC1OC(=O)C(O)=C1C (stereo not drawn),inactive
15,CCCCC(S)C(C)CO (stereo not drawn),inactive
